Legend:
[1] = target: T1, Alpha-1D adrenergic receptor (Homo sapiens, UniProt P25100); test: Displacement of [3H]prazosin from human recombinant alpha1D adrenoceptor expressed in CHO cells after 30 mins by liquid scintillation counting; type: cell-based
T1 sequence (P25100 whole entry): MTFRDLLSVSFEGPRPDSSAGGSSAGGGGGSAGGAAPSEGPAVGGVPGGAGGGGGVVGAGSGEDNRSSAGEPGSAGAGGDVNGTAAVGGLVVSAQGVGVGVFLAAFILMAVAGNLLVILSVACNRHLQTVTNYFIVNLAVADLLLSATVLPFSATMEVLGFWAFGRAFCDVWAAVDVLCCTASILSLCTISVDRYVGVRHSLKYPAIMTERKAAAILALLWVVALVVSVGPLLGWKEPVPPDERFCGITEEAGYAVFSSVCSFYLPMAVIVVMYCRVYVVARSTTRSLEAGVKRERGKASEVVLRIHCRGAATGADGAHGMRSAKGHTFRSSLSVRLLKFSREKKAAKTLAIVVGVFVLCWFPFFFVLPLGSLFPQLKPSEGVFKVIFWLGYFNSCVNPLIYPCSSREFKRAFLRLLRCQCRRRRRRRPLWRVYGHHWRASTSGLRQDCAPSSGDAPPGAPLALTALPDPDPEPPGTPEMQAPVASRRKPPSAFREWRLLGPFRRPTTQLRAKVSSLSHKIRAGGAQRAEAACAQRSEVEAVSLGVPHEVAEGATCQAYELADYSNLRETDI
In short: (§1)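 CHO cells were stably transfected by electroporation with each human α1 subtype. Membranes (70 µg protein) were incubated in 50 mM Tris pH 7.4 with 0.1–0.4 nM [3H]prazosin and competitor (1 pM–1 µM) for 30 min at 25 °C. Nonspecific binding with 10 µM tamsulosin. Filtration and scintillation counting. pKi from 2–3 experiments in duplicate.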

[2] = target: T2, 5-hydroxytryptamine receptor 1A (Homo sapiens, UniProt P08908); test: Displacement of [3H]8-OH-DPAT from human recombinant 5-HT1A receptor expressed in HeLa cells after 30 mins by liquid scintillation counting; type: cell-based
T2 sequence (P08908 whole entry): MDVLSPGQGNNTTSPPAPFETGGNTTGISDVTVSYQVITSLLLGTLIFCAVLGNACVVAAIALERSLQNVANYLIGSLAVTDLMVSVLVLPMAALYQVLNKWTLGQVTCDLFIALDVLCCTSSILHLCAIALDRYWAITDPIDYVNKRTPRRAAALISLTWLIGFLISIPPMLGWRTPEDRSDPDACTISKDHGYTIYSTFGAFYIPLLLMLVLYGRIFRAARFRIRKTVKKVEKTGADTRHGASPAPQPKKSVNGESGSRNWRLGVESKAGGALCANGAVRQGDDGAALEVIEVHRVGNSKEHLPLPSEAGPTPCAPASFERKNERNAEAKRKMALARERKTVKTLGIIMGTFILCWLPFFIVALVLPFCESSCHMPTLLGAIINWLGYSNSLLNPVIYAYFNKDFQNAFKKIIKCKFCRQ
In short: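 HeLa cells stably carrying genomic clone G-21 were grown in DMEM with 10% FCS, then lysed in Tris/EDTA pH 7.4. Membranes (80–90 µg protein) were incubated in 50 mM Tris, 2.5 mM MgCl2, 10 µM pargyline, pH 7.4, with 1 nM [3H]8-OH-DPAT and competitor (1 pM–1 µM) for 30 min at 30 °C, in triplicate. Nonspecific binding with 10 µM 5-HT. pKi from 2–3 experiments.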

[3] = target: T3, Alpha-1B adrenergic receptor (Rattus norvegicus) (UniProt P15823); test: Antagonist activity at alpha1B adrenoceptor in Wistar rat spleen assessed as phenylephrine-induced contractions after 30 mins
T3 sequence (whole entry): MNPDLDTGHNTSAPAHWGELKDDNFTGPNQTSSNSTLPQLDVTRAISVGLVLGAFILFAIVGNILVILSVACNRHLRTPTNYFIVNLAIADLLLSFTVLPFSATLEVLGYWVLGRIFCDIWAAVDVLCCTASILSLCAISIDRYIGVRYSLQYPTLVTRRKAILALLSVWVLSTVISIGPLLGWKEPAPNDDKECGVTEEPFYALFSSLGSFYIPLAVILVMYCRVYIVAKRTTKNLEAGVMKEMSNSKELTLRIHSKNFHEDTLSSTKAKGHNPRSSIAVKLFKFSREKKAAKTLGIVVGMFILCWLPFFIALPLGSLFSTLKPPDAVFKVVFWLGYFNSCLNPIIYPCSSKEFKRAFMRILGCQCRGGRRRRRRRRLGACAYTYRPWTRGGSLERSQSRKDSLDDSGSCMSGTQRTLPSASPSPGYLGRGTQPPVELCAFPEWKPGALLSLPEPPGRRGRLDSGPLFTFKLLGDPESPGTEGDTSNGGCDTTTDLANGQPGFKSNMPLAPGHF
In short: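 Spleen strips (bisected longitudinally) in Krebs with 4 µM propranolol, 1 g resting tension, 2 h equilibration. Cumulative phenylephrine curves recorded isometrically at 30 min intervals, the first discarded and the second used as control. Antagonist pre-equilibrated 30 min before a repeat agonist curve.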

Rattus norvegicus [4] = species on record: Rattus norvegicus; test: Selectivity ratio of Kb for alpha1D adrenoceptor in Wistar rat thoracic aorta to Kb for alpha1A adrenoceptor in Wistar rat vas deferans; type: tissue-based
Rattus norvegicus [5] = species on record: Rattus norvegicus; test: Selectivity ratio of Kb for alpha1D adrenoceptor in Wistar rat thoracic aorta to Kb for alpha1B adrenoceptor in Wistar rat spleen; type: tissue-based
Rattus norvegicus [6] = species on record: Rattus norvegicus; test: Selectivity ratio of Kb for alpha1B adrenoceptor in Wistar rat spleen to Kb for alpha1A adrenoceptor in Wistar rat vas deferans; type: tissue-based
[7] = target: T4, Alpha-1B adrenergic receptor (Homo sapiens, UniProt P35368); test: Displacement of [3H]prazosin from human recombinant alpha1B adrenoceptor expressed in CHO cells after 30 mins by liquid scintillation counting; type: cell-based; in short: as §1
T4 sequence (P35368 whole entry): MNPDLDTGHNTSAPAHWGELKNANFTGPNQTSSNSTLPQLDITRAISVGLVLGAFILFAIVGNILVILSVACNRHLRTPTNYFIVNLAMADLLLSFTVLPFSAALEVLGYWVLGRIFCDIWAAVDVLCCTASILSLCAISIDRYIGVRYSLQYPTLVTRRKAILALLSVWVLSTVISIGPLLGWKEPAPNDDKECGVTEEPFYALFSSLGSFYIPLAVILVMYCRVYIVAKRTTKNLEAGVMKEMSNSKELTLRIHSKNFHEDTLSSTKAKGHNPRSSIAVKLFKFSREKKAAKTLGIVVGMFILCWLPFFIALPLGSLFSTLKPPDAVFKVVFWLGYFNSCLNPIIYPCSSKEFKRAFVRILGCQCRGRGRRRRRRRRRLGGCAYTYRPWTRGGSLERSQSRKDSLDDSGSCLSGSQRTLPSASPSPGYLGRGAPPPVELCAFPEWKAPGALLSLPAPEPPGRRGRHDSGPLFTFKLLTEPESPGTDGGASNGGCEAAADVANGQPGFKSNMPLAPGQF

| SMILES | Ki [1] | Ki [2] | pKb [3] | Ratio (Rattus norvegicus [4]) | Ratio (Rattus norvegicus [5]) | Ratio (Rattus norvegicus [6]) | Ki [7] |
| --- | --- | --- | --- | --- | --- | --- | --- |
| COc1ccccc1N1CCN(CC2COC3(CCN(C(=O)c4ccc(C(F)(F)F)cc4)CC3)O2)CC1 (stereo unspecified) | 11 nM | 50.1 nM | 8.33 | 0.31 | 0.09 | 3.47 | 63.1 nM |
| COc1ccccc1N1CCN(CC2COC3(CCSCC3)O2)CC1 (stereo unspecified) | 14.8 nM | 9.33 nM | 7.63 | 0.17 | 0.16 | 1.07 | 141 nM |
| COc1ccccc1N1CCN(CC2COC3(CCN(S(C)(=O)=O)CC3)O2)CC1 (stereo unspecified) | 23.4 nM | 145 nM | 7.46 | 0.59 | 0.52 | 1.12 | 363 nM |
